Converted amounts (≈) assume the structure as drawn.
How the values were obtained:
[1] = Inhibition of Wnt3A-induced Wnt transcription (unknown origin) expressed in HEK293 cells coexpressing TK-driven Rluc after 20 to 22 hrs by super-top flash reporter gene assay; format: cell-based; details: Homo sapiens
Outline: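 HEK-293 cells (DMEM, 10% FBS) were co-transfected with Super(8x)TOPflash, a Wnt3A expression vector and TK-driven Renilla luciferase. After 8 h at 37 °C, 5% CO2, cells were seeded at 25,000/well and treated at 1.6, 8, 40, 200, 1000 or 5000 nM, or with DMSO, for 20-22 h in triplicate. Firefly/Renilla luminescence was taken relative to DMSO, and IC50 was found by nonlinear regression.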

[2] = Solubility of the compound; format: physicochemical
[3] = Lipophilicity, log D of the compound at pH 3; format: physicochemical; details: buffer
[4] = Lipophilicity, log D of the compound at pH 7; format: physicochemical; details: buffer
MCF7 [5] = assay: Induction of apoptosis in human MCF7 cells after 24 hrs by caspase-Glo 3/7 reagent based luminescence assay; format: functional, cell-based; details: MCF7, 24 h
Outline: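 MCF-7 cells were plated at 25,000/well (DMEM, 10% FBS) and grown 24 h, then treated at 1.6 nM–5 µM or with DMSO for 24 h. Caspase 3/7 activity was read by Caspase-Glo 3/7 luminescence. Triplicate signals relative to DMSO were analysed by nonlinear regression.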

MDA-MB-231 = assay: Antiproliferative activity against human MDA-MB-231 cells after 24 hrs by SYBR green dye based fluorescence assay; format: functional, cell-based; details: MDA-MB-231, 24 h
Outline: (§1)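 Cells were plated at 500/well in DMEM/10% FBS and allowed to attach for 24 h at 37 °C, 5% CO2. They were then exposed to 1.6 nM–5 µM or DMSO. One plate was harvested every 24 h over 7 days and frozen at -20 °C. DNA was quantified by SYBR Green fluorescence (Ex495/Em535). Triplicate values relative to DMSO went to nonlinear regression for IC50.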

MCF7 [6] = assay: Antiproliferative activity against human MCF7 cells after 24 hrs by SYBR green dye based fluorescence assay; format: functional, cell-based; details: MCF7, 24 h; outline: as §1

Compound	IC50 [1] [nM]	solubility [2] [µM]	logD [3]	logD [4]	EC50 (MCF7 [5]) [nM]	IC50 (MDA-MB-231) [nM]	IC50 (MCF7 [6]) [nM]
O=C1CCCN1c1ccc(S(=O)(=O)N2CCOc3ccccc32)cc1	10	26.6 (≈ 9.53 µg/mL)	1.7	1.7			
CN1CCN(S(=O)(=O)c2ccc(N3CCCC3)cc2)c2ccccc21	7				6	16	4
O=S(=O)(c1ccc(N2CCC=N2)cc1)N1CCCc2ccccc21	15	19 (≈ 6.49 µg/mL)	1.5	2.9			
O=C1CCCN1c1ccc(S(=O)(=O)N2CCCc3ncccc32)cc1	> 5000						
CC1CN(C)c2ccccc2N1S(=O)(=O)c1ccc(N2CCCC2=O)cc1 (racemic)	9	23.1 (≈ 8.9 µg/mL)	3.3	3.6			
O=C1CCCN1c1ccc(S(=O)(=O)N2CCCc3ccccc32)cc1	25	7.8 (≈ 2.78 µg/mL)	2.5	2.5	23	15	17
O=C1CCCN1c1ccc(S(=O)(=O)N2CCc3ccccc3C2)cc1	634						
O=C1CCCN1c1ccc(S(=O)(=O)N2CCCc3cc(Cl)ccc32)cc1	13	2.9 (≈ 1.13 µg/mL)	3.1	3.1			
O=S(=O)(c1ccc(N2CCCC2)cc1)N1CCCc2ccccc21	20	< 0.5	3.6	3.7			
O=S(=O)(c1ccc(-n2cncn2)cc1)N1CCCc2ccccc21	> 5000				> 5000	> 5000	> 5000
CN1CCN(S(=O)(=O)c2ccc(N3CCC=N3)cc2)c2ccccc21	18				5	13	7
O=C1CCCCN1c1ccc(S(=O)(=O)N2CCCc3ccccc32)cc1	> 5000						
COc1ccc2c(c1)CCCN2S(=O)(=O)c1ccc(N2CCCC2=O)cc1	6				16	20	25
O=C1CCCN1c1ccc(S(=O)(=O)N2CCN(CCO)c3ccccc32)cc1	> 5000						
O=C1CCCN1c1ccc(S(=O)(=O)N2CCCCC2)cc1	> 5000						

— ChEMBL document CHEMBL4229494, “Novel tertiary sulfonamides as potent anti-cancer agents” (Bioorg Med Chem, 2018)
